Series [1] has as its target Prostaglandin F2-alpha receptor (Mus musculus) (UniProt P43117). The series can be described thus: Allosteric modulator activity at prostaglandin F2alpha receptor in CD-1 mouse myometrial strips assessed as inhibition of PGF2alpha- induced contraction at 1 uM pre-incubated for 20 mins followed by PGF2alpha challenge. The gist of the method: (§1)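 Myometrial strips; baseline taken as mean tension of spontaneous contractions at start. Pretreated 20 min with modulator, then PGF2α challenge. Tension rise computed as […], X = PGF2α-induced change in mean tension (g), Y = initial reference response (g). % inhibition = (A-B)/A, A without and B with pretreatment. 5 experiments per group; means ± SEM.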

For series [2] the target is unchanged. The series can be described thus: Allosteric modulator activity at prostaglandin F2alpha receptor in CD-1 mouse myometrial strips assessed as inhibition of PGF2alpha- induced contraction at 10 uM pre-incubated for 20 mins followed by PGF2alpha challenge. The gist of the method: as §1
A short description of series [3]: Solubility of the compound. The series is classed as physicochemical.
Series [4] relates to Mus musculus. The series can be described thus: Suppression of LPS-induced premature delivery in Timed-pregnant CD-1 mouse assessed as inhibition of LPS-induced myometrial contraction by measuring percentage of animals delivering at 20 mg administered subcutaneously followed by 0.1 mg, ip bolus injection on day 16 prior to LPS challenge and measured on day 17. It counts as functional. More on the design: scale not given: the % may be the effect or the level left. The procedure, abridged: (§2)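 Pregnant mice given LPS (E. coli endotoxin) intraperitoneally on gestational day 16. Test agent 20 mg/kg/day, started on day 16, before LPS; controls received saline. Delivery scored as percentage of animals delivered at 12, 15–24, 24–48 and 72 h after LPS. Average delivery time after LPS also recorded. 5–6 animals per treated group; n=10 for saline controls.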

Series [5] concerns Mus musculus. The series can be described thus: Suppression of LPS-induced premature delivery in Timed-pregnant CD-1 mouse assessed as inhibition of LPS-induced myometrial contraction at 20 mg administered subcutaneously followed by 0.1 mg, ip bolus injection on day 16 prior to LPS challenge and measured up to day 19. It counts as functional, organism-based. The gist of the method: as §2

For series [6], the system named is Mus musculus. The series can be described thus: Suppression of LPS-induced premature delivery in Timed-pregnant CD-1 mouse assessed as inhibition of LPS-induced myometrial contraction by measuring time of delay in labor at 20 mg administered subcutaneously followed by 0.1 mg, ip bolus injection on day 16 prior to LPS challenge (reference value: 12 hrs). It counts as functional. The procedure, abridged: as §2

Active and inactive are the calls of the source. The calls are words filed in the database; no cut-off is given here. Non-standard residues stand in square brackets, D forms with d. Residues, ends and D or L forms follow the SMILES beside them. *: point of attachment. Pro(trans-4-F) = O=C(O)[C@@H]1C[C@@H](F)CN1; Pro(cis-4-F) = O=C(O)[C@@H]1C[C@H](F)CN1; Pro(4R-NH2) = N[C@H]1CN[C@H](C(=O)O)C1; 3Pal = N[C@@H](Cc1cccnc1)C(=O)O; β3hF = N[C@H](CC(=O)O)Cc1ccccc1; PhAc = O=C(Cc1ccccc1)*; azaGly = NNC(=O)O

Chain of Prostaglandin F2-alpha receptor (Mus musculus) (P43117 whole entry): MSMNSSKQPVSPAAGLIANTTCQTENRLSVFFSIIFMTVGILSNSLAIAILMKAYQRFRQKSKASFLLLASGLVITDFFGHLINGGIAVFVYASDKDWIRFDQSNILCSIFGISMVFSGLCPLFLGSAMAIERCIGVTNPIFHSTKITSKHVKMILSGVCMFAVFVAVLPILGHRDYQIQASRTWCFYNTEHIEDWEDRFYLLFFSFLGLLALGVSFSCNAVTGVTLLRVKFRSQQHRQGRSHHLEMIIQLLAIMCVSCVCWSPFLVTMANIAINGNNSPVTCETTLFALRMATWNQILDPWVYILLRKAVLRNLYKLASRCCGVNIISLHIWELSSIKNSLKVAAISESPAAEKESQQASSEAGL

For `O=C(O)C[C@H](Cc1ccccc1)NC(=O)[C@H](Cc1cccnc1)NC(=O)[C@@H]1C[C@@H](O)CN1C(=O)N(Cc1ccccc1)NC(=O)Cc1ccccc1`, the inhibition result in series [1] and in series [2] was “inactive” each time.
Take `C#CCN(NC(=O)Cc1ccccc1)C(=O)N1C[C@H](O)C[C@H]1C(=O)N[C@@H](Cc1cccnc1)C(=O)N[C@H](CC(=O)O)Cc1ccccc1`: the inhibition entry in series [1] and in series [2] was “Active” each time.
Turning to `O=C(O)C[C@H](Cc1ccccc1)NC(=O)[C@H](Cc1cccnc1)NC(=O)[C@@H]1CCC2=CC[C@H](NC(=O)Cc3ccccc3)C(=O)N21`, the inhibition result in series [1] was “inactive”.
Regarding `O=C(O)C[C@H](Cc1ccccc1)NC(=O)[C@H](Cc1cccnc1)NC(=O)[C@@H]1CCC2=C(c3ccccc3)C[C@H](NC(=O)Cc3ccccc3)C(=O)N21`, the inhibition result in series [1] and in series [2] was “Active” in each case.
On to `O=C(O)C[C@H](Cc1ccccc1)NC(=O)[C@H](Cc1cccnc1)NC(=O)[C@@H]1CCCN1C(=O)N(Cc1cn(-c2ccccc2)nn1)NC(=O)Cc1ccccc1`, for which the inhibition result in series [1] and in series [2] was “inactive” each time.
Turning to `N#Cc1ccc(C2=C3CC[C@@H](C(=O)N[C@@H](Cc4cccnc4)C(=O)N[C@H](CC(=O)O)Cc4ccccc4)N3C(=O)[C@@H](NC(=O)Cc3ccccc3)C2)cc1`, the inhibition result in series [1] and in series [2] was “inactive” in each case.
As for `O=C(O)C[C@H](Cc1ccccc1)NC(=O)[C@H](Cc1cccnc1)NC(=O)[C@@H]1C[C@H](F)CN1C(=O)N(Cc1ccccc1)NC(=O)Cc1ccccc1`, the inhibition entry in series [1] and in series [2] was “inactive” in each case.
`O=C(O)C[C@H](Cc1ccccc1)NC(=O)[C@H](Cc1cccnc1)NC(=O)[C@@H]1CCCN1C(=O)N(Cc1cn(-c2ccc([N+](=O)[O-])cc2)nn1)NC(=O)Cc1ccccc1`: the inhibition entry in series [1] and in series [2] was “inactive” each time. For the same molecule, the solubility result in series [3] is recorded as “Insoluble”.
Take `O=C(O)C[C@H](Cc1ccccc1)NC(=O)[C@H](Cc1cccnc1)NC(=O)[C@@H]1CCCN1C(=O)N(Cc1ccc([N+](=O)[O-])cc1)NC(=O)Cc1ccccc1`: the inhibition entry in series [1] and in series [2] was “inactive” throughout.
On to `Nc1ccc(CC(=O)N[C@H]2CC[C@H]3CC[C@@H](C(=O)N[C@@H](Cc4cccnc4)C(=O)N[C@H](CC(=O)O)Cc4ccccc4)N3C2=O)cc1`, for which the inhibition result in series [1] and in series [2] was “inactive” in each case.
Regarding `O=C(O)C[C@H](Cc1ccccc1)NC(=O)[C@H](Cc1cccnc1)NC(=O)[C@@H]1C[C@H](F)CN1C(=O)NNC(=O)Cc1ccccc1` (PhAc-[azaGly][Pro(cis-4-F)][3Pal][β3hF]-OH), the inhibition entry in series [1] and in series [2] was “Active” throughout.
Consider `N[C@H]1C[C@@H](C(=O)N[C@@H](Cc2cccnc2)C(=O)N[C@H](CC(=O)O)Cc2ccccc2)N(C(=O)N(Cc2ccccc2)NC(=O)Cc2ccccc2)C1`, for which the inhibition entry in series [1] and in series [2] was “Active” throughout.
`O=C(O)C[C@H](Cc1ccccc1)NC(=O)[C@H](Cc1cccnc1)NC(=O)[C@@H]1CCCN1C(=O)NNC(=O)Cc1ccccc1` (PhAc-[azaGly]P[3Pal][β3hF]-OH): the Activity in the series on Mus musculus [4] is on record as less than 20%. For the same molecule, the inhibition result in the series on Mus musculus [5] was “Active”. For the same molecule, the Time with Mus musculus [6] is 24 h.
`O=C(O)C[C@H](Cc1ccccc1)NC(=O)[C@H](Cc1cccnc1)NC(=O)[C@@H]1CCCN1C(=O)N(CC#CCN1CCCCC1)NC(=O)Cc1ccccc1`: the inhibition entry in series [1] and in series [2] was “inactive” in each case.
Take `Cc1ccc(-n2cc(CN(NC(=O)Cc3ccccc3)C(=O)N3CCC[C@H]3C(=O)N[C@@H](Cc3cccnc3)C(=O)N[C@H](CC(=O)O)Cc3ccccc3)nn2)cc1`: the inhibition result in series [1] and in series [2] was “inactive” throughout.
Take `N[C@@H]1C[C@@H](C(=O)N[C@@H](Cc2cccnc2)C(=O)N[C@H](CC(=O)O)Cc2ccccc2)N(C(=O)NNC(=O)Cc2ccccc2)C1` (PhAc-[azaGly][Pro(4R-NH2)][3Pal][β3hF]-OH): the inhibition result in series [1] and in series [2] was “Active” each time.
`C#CCN(NC(=O)Cc1ccccc1)C(=O)N1C[C@H](F)C[C@H]1C(=O)N[C@@H](Cc1cccnc1)C(=O)N[C@H](CC(=O)O)Cc1ccccc1`: the inhibition entry in series [1] and in series [2] was “inactive” each time.
With `C#CCN(NC(=O)Cc1ccccc1)C(=O)N1C[C@@H](O)C[C@H]1C(=O)N[C@@H](Cc1cccnc1)C(=O)N[C@H](CC(=O)O)Cc1ccccc1`, the inhibition entry in series [1] and in series [2] was “inactive” in each case.
`O=C(O)C[C@H](Cc1ccccc1)NC(=O)[C@H](Cc1cccnc1)NC(=O)[C@@H]1CC[C@H]2CC[C@H](NC(=O)Cc3ccccc3)C(=O)N21`: in series [2], the inhibition result is “inactive”.
With `O=C(O)C[C@H](Cc1ccccc1)NC(=O)[C@H](Cc1cccnc1)NC(=O)[C@@H]1CCCN1C(=O)N(Cc1cn(-c2ccc(I)cc2)nn1)NC(=O)Cc1ccccc1`, the inhibition entry in series [1] and in series [2] was “inactive” each time.
Take `O=C(O)C[C@H](Cc1ccccc1)NC(=O)[C@H](Cc1cccnc1)NC(=O)[C@@H]1C[C@@H](O)[C@H]2CC[C@H](NC(=O)Cc3ccccc3)C(=O)N21`: the inhibition result in series [1] and in series [2] was “inactive” in each case.
In the case of `O=C(O)C[C@H](Cc1ccccc1)NC(=O)[C@H](Cc1cccnc1)NC(=O)[C@@H]1CCCN1C(=O)N(Cc1c(F)c(F)c(F)c(F)c1F)NC(=O)Cc1ccccc1`, the inhibition result in series [1] and in series [2] was “inactive” in each case. Also, the solubility entry in series [3] was “Insoluble”.
In the case of `Cc1ccc(CN(NC(=O)Cc2ccccc2)C(=O)N2CCC[C@H]2C(=O)N[C@@H](Cc2cccnc2)C(=O)N[C@H](CC(=O)O)Cc2ccccc2)cc1`, the inhibition entry in series [1] and in series [2] was “inactive” throughout.
For `O=C(O)C[C@H](Cc1ccccc1)NC(=O)[C@H](Cc1cccnc1)NC(=O)[C@@H]1C[C@@H](O)CN1C(=O)NNC(=O)Cc1ccccc1`, the inhibition entry in series [1] and in series [2] was “inactive” in each case.
For the molecule `O=C(O)C[C@H](Cc1ccccc1)NC(=O)[C@H](Cc1cccnc1)NC(=O)[C@@H]1CCCN1C(=O)N(Cc1cn(-c2ccc(F)cc2)nn1)NC(=O)Cc1ccccc1`, the inhibition entry in series [1] and in series [2] was “inactive” throughout.
Take `O=C(O)C[C@H](Cc1ccccc1)NC(=O)[C@H](Cc1cccnc1)NC(=O)[C@@H]1C[C@H](O)CN1C(=O)N(Cc1ccccc1)NC(=O)Cc1ccccc1`: the inhibition result in series [1] and in series [2] was “inactive” in each case.
With `O=C(O)C[C@H](Cc1ccccc1)NC(=O)[C@H](Cc1cccnc1)NC(=O)[C@@H]1C[C@H](O)[C@@H]2CC[C@H](NC(=O)Cc3ccccc3)C(=O)N12`, the inhibition entry in series [1] and in series [2] was “inactive” each time.
For `C#CCN(NC(=O)Cc1ccccc1)C(=O)N1C[C@@H](F)C[C@H]1C(=O)N[C@@H](Cc1cccnc1)C(=O)N[C@H](CC(=O)O)Cc1ccccc1`, the inhibition result in series [1] and in series [2] was “inactive” throughout.
As to `[N-]=[N+]=Nc1ccc(CC(=O)N[C@H]2CC[C@H]3CC[C@@H](C(=O)N[C@@H](Cc4cccnc4)C(=O)N[C@H](CC(=O)O)Cc4ccccc4)N3C2=O)cc1`, the inhibition entry in series [1] and in series [2] was “inactive” throughout.
Consider `O=C(O)C[C@H](Cc1ccccc1)NC(=O)[C@H](Cc1cccnc1)NC(=O)[C@@H]1CCCN1C(=O)N(Cc1c[nH]nn1)NC(=O)Cc1ccccc1`, for which the inhibition result in series [1] and in series [2] was “inactive” in each case.
Take `O=C(O)C[C@H](Cc1ccccc1)NC(=O)[C@H](Cc1cccnc1)NC(=O)[C@@H]1C[C@@H](F)CN1C(=O)NNC(=O)Cc1ccccc1` (PhAc-[azaGly][Pro(trans-4-F)][3Pal][β3hF]-OH): the inhibition result in series [1] and in series [2] was “inactive” each time.
For `O=C(O)C[C@H](Cc1ccccc1)NC(=O)[C@H](Cc1cccnc1)NC(=O)[C@@H]1C[C@H](O)CN1C(=O)NNC(=O)Cc1ccccc1`, the inhibition entry in series [1] and in series [2] was “inactive” in each case.
For `O=C(O)C[C@H](Cc1ccccc1)NC(=O)[C@H](Cc1cccnc1)NC(=O)[C@@H]1C[C@@H](F)CN1C(=O)N(Cc1ccccc1)NC(=O)Cc1ccccc1`, the inhibition result in series [1] and in series [2] was “inactive” throughout.
`COc1ccc(C2=C3CC[C@@H](C(=O)N[C@@H](Cc4cccnc4)C(=O)N[C@H](CC(=O)O)Cc4ccccc4)N3C(=O)[C@@H](NC(=O)Cc3ccccc3)C2)cc1`: the inhibition entry in series [1] and in series [2] was “inactive” each time.
On to `CN(C)CC#CCN(NC(=O)Cc1ccccc1)C(=O)N1CCC[C@H]1C(=O)N[C@@H](Cc1cccnc1)C(=O)N[C@H](CC(=O)O)Cc1ccccc1`, for which the inhibition result in series [1] and in series [2] was “inactive” throughout.

Source of the values: ChEMBL document CHEMBL4350956, “Paired Utility of Aza-Amino Acyl Proline and Indolizidinone Amino Acid Residues for Peptide Mimicry: Conception of Prostaglandin F2α Receptor Allosteric Modulators That Delay Preterm Birth” (J Med Chem, 2019).
